From ChEMBL document CHEMBL3046615, “Isolation of nematicidal compounds from Tagetes patula L. yellow flowers: structure-activity relationship studies against cyst nematode Heterodera zeae infective stage larvae” (2011)
Calls of active or inactive are those of the source. The calls are words filed in the database; no cut-off is given here.

Key:
[1] = test system: Heterodera zeae; assay: Nematicidal activity against Heterodera zeae infective stage larvae assessed as nematode mortality at 1% under dark conditions measured 24 hr post dose by stereoscopic microscopy; assay type: functional
Method in brief: (§1)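 Freshly hatched H. zeae second-stage juveniles, 100 per Petri plate, three replicates. Samples in MeOH, DMSO or water were tested in glass cavity blocks; petroleum ether samples were dried onto the block and larvae transferred on agar pieces. Percentages are dilutions of 30 mg/mL stocks (extracts/fractions) or 1 mg/mL stocks (pure compounds). Incubated at 28 ± 2 °C in light or dark box; mortality averaged over three replicates.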

[2] = test system: Heterodera zeae; assay: Nematicidal activity against Heterodera zeae infective stage larvae assessed as nematode mortality at 2% under dark conditions measured 24 hr post dose by stereoscopic microscopy; assay type: functional; method in brief: as §1
[3] = test system: Heterodera zeae; assay: Nematicidal activity against Heterodera zeae infective stage larvae assessed as nematode mortality at 5% under dark conditions measured 24 hr post dose by stereoscopic microscopy; assay type: functional; method in brief: as §1
[4] = test system: Heterodera zeae; assay: Nematicidal activity against Heterodera zeae infective stage larvae assessed as nematode mortality at 0.125% under light conditions measured 48 hr post dose by stereoscopic microscopy; assay type: functional; method in brief: as §1
[5] = test system: Heterodera zeae; assay: Nematicidal activity against Heterodera zeae infective stage larvae assessed as nematode mortality at 0.25% under light conditions measured 48 hr post dose by stereoscopic microscopy; assay type: functional; method in brief: as §1
[6] = test system: Heterodera zeae; assay: Nematicidal activity against Heterodera zeae infective stage larvae assessed as nematode mortality at 0.125% under light conditions measured 24 hr post dose by stereoscopic microscopy; assay type: functional; method in brief: as §1
[7] = test system: Heterodera zeae; assay: Nematicidal activity against Heterodera zeae infective stage larvae assessed as nematode mortality at 0.25% under light conditions measured 24 hr post dose by stereoscopic microscopy; assay type: functional; method in brief: as §1
[8] = test system: Heterodera zeae; assay: Nematicidal activity against Heterodera zeae infective stage larvae assessed as nematode mortality at 0.5% under light conditions measured 24 hr post dose by stereoscopic microscopy; assay type: functional; method in brief: as §1
[9] = test system: Heterodera zeae; assay: Nematicidal activity against Heterodera zeae infective stage larvae assessed as nematode mortality at 1% under light conditions measured 24 hr post dose by stereoscopic microscopy; assay type: functional; method in brief: as §1
[10] = test system: Heterodera zeae; assay: Nematicidal activity against Heterodera zeae infective stage larvae assessed as nematode mortality at 2% under light conditions measured 24 hr post dose by stereoscopic microscopy; assay type: functional; method in brief: as §1
[11] = test system: Heterodera zeae; assay: Nematicidal activity against Heterodera zeae infective stage larvae assessed as nematode mortality at 5% under light conditions measured 24 hr post dose by stereoscopic microscopy; assay type: functional; method in brief: as §1
[12] = test system: Heterodera zeae; assay: Nematicidal activity against Heterodera zeae infective stage larvae assessed as nematode mortality at 0.125% under dark conditions measured 5 to 60 min post dose by stereoscopic microscopy; assay type: functional, organism-based
Method in brief: (§2)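 H. zeae freshly hatched second-stage juveniles, 100 per plate, three replicates, at 28 ± 2 °C under light or in a dark box. Dilutions are % of a stock: 30 mg/mL for extracts/fractions, 1 mg/mL for pure compounds. Methanol-, DMSO- or water-soluble samples were tested in glass cavity blocks. Petroleum ether-soluble samples were air-dried in the block and covered with agar pieces bearing cultured larvae. Mortality was followed over 5–60 min; each value is the mean of three experiments.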

[13] = test system: Heterodera zeae; assay: Nematicidal activity against Heterodera zeae infective stage larvae assessed as nematode mortality at 0.25% under dark conditions measured 5 to 60 min post dose by stereoscopic microscopy; assay type: functional, organism-based; method in brief: as §2
[14] = test system: Heterodera zeae; assay: Nematicidal activity against Heterodera zeae infective stage larvae assessed as nematode mortality at 0.5% under dark conditions measured 5 to 60 min post dose by stereoscopic microscopy; assay type: functional, organism-based; method in brief: as §2
[15] = test system: Heterodera zeae; assay: Nematicidal activity against Heterodera zeae infective stage larvae assessed as nematode mortality at 1% under dark conditions measured 5 to 60 min post dose by stereoscopic microscopy; assay type: functional, organism-based; method in brief: as §2
[16] = test system: Heterodera zeae; assay: Nematicidal activity against Heterodera zeae infective stage larvae assessed as nematode mortality at 2% under dark conditions measured 5 to 60 min post dose by stereoscopic microscopy; assay type: functional, organism-based; method in brief: as §2
[17] = test system: Heterodera zeae; assay: Nematicidal activity against Heterodera zeae infective stage larvae assessed as nematode mortality at 5% under dark conditions measured 5 to 60 min post dose by stereoscopic microscopy; assay type: functional, organism-based; method in brief: as §2
[18] = test system: Heterodera zeae; assay: Nematicidal activity against Heterodera zeae infective stage larvae assessed as nematode mortality at 0.125% under light conditions measured 5 to 60 min post dose by stereoscopic microscopy; assay type: functional, organism-based; method in brief: as §2
[19] = test system: Heterodera zeae; assay: Nematicidal activity against Heterodera zeae infective stage larvae assessed as nematode mortality at 0.25% under light conditions measured 5 to 60 min post dose by stereoscopic microscopy; assay type: functional, organism-based; method in brief: as §2
[20] = test system: Heterodera zeae; assay: Nematicidal activity against Heterodera zeae infective stage larvae assessed as nematode mortality at 0.5% under light conditions measured 5 to 60 min post dose by stereoscopic microscopy; assay type: functional, organism-based; method in brief: as §2
[21] = test system: Heterodera zeae; assay: Nematicidal activity against Heterodera zeae infective stage larvae assessed as nematode mortality at 1% under light conditions measured 5 to 60 min post dose by stereoscopic microscopy; assay type: functional, organism-based; method in brief: as §2
[22] = test system: Heterodera zeae; assay: Nematicidal activity against Heterodera zeae infective stage larvae assessed as nematode mortality at 2% under light conditions measured 5 to 60 min post dose by stereoscopic microscopy; assay type: functional, organism-based; method in brief: as §2
[23] = test system: Heterodera zeae; assay: Nematicidal activity against Heterodera zeae infective stage larvae assessed as nematode mortality at 5% under light conditions measured 5 to 60 min post dose by stereoscopic microscopy; assay type: functional, organism-based; method in brief: as §2
[24] = test system: Heterodera zeae; assay: Nematicidal activity against Heterodera zeae infective stage larvae assessed as nematode mortality at 0.125% under dark conditions measured 48 hr post dose by stereoscopic microscopy; assay type: functional; method in brief: as §1
[25] = test system: Heterodera zeae; assay: Nematicidal activity against Heterodera zeae infective stage larvae assessed as nematode mortality at 0.25% under dark conditions measured 48 hr post dose by stereoscopic microscopy; assay type: functional; method in brief: as §1
[26] = test system: Heterodera zeae; assay: Nematicidal activity against Heterodera zeae infective stage larvae assessed as nematode mortality at 0.125% under dark conditions measured 24 hr post dose by stereoscopic microscopy; assay type: functional; method in brief: as §1
[27] = test system: Heterodera zeae; assay: Nematicidal activity against Heterodera zeae infective stage larvae assessed as nematode mortality at 0.25% under dark conditions measured 24 hr post dose by stereoscopic microscopy; assay type: functional; method in brief: as §1
[28] = test system: Heterodera zeae; assay: Nematicidal activity against Heterodera zeae infective stage larvae assessed as nematode mortality at 0.5% under dark conditions measured 24 hr post dose by stereoscopic microscopy; assay type: functional; method in brief: as §1
[29] = test system: Heterodera zeae; assay: Nematicidal activity against Heterodera zeae infective stage larvae assessed as nematode mortality at 0.5% under light conditions measured 72 hr post dose by stereoscopic microscopy; assay type: functional; method in brief: as §1
[30] = test system: Heterodera zeae; assay: Nematicidal activity against Heterodera zeae infective stage larvae assessed as nematode mortality at 0.5% under light conditions measured 48 hr post dose by stereoscopic microscopy; assay type: functional; method in brief: as §1
[31] = test system: Heterodera zeae; assay: Nematicidal activity against Heterodera zeae infective stage larvae assessed as nematode mortality at 1% under dark conditions measured 72 hr post dose by stereoscopic microscopy; assay type: functional; method in brief: as §1
[32] = test system: Heterodera zeae; assay: Nematicidal activity against Heterodera zeae infective stage larvae assessed as nematode mortality at 1% under dark conditions measured 48 hr post dose by stereoscopic microscopy; assay type: functional; method in brief: as §1
[33] = test system: Heterodera zeae; assay: Nematicidal activity against Heterodera zeae infective stage larvae assessed as nematode mortality at 1% under light conditions measured 72 hr post dose by stereoscopic microscopy; assay type: functional; method in brief: as §1
[34] = test system: Heterodera zeae; assay: Nematicidal activity against Heterodera zeae infective stage larvae assessed as nematode mortality at 1% under light conditions measured 48 hr post dose by stereoscopic microscopy; assay type: functional; method in brief: as §1
[35] = test system: Heterodera zeae; assay: Nematicidal activity against Heterodera zeae infective stage larvae assessed as nematode mortality at 0.125% under dark conditions measured 72 hr post dose by stereoscopic microscopy; assay type: functional; method in brief: as §1
[36] = test system: Heterodera zeae; assay: Nematicidal activity against Heterodera zeae infective stage larvae assessed as nematode mortality at 0.25% under dark conditions measured 72 hr post dose by stereoscopic microscopy; assay type: functional; method in brief: as §1
[37] = test system: Heterodera zeae; assay: Nematicidal activity against Heterodera zeae infective stage larvae assessed as nematode mortality at 0.5% under dark conditions measured 72 hr post dose by stereoscopic microscopy; assay type: functional; method in brief: as §1
[38] = test system: Heterodera zeae; assay: Nematicidal activity against Heterodera zeae infective stage larvae assessed as nematode mortality at 0.5% under dark conditions measured 48 hr post dose by stereoscopic microscopy; assay type: functional; method in brief: as §1
[39] = test system: Heterodera zeae; assay: Nematicidal activity against Heterodera zeae infective stage larvae assessed as nematode mortality at 0.125% under light conditions measured 72 hr post dose by stereoscopic microscopy; assay type: functional; method in brief: as §1
[40] = test system: Heterodera zeae; assay: Nematicidal activity against Heterodera zeae infective stage larvae assessed as nematode mortality at 0.25% under light conditions measured 72 hr post dose by stereoscopic microscopy; assay type: functional; method in brief: as §1

Row | Compound | mortality [1] [%] | mortality [4] [%] | mortality [5] [%] | mortality [6] [%] | mortality [7] [%] | mortality [8] [%] | mortality [9] [%] | Activity [12] | Activity [13] | Activity [14] | Activity [15] | Activity [16] | Activity [17] | Activity [18] | Activity [19] | Activity [20] | Activity [21] | Activity [22] | Activity [23] | mortality [24] [%] | further results
1 | CNC(=O)Oc1cccc2c1OC(C)(C)C2 [CARBOFURAN] | 100 | 100 | 100 | 40 | 80 | 100 | 100 | inactive | inactive | inactive | inactive | inactive | inactive | inactive | inactive | inactive | inactive | inactive | inactive | 100 | mortality [2]: 100%; mortality [3]: 100%; mortality [10]: 100%; mortality [11]: 100%; mortality [25]: 100%; mortality [26]: 60%; mortality [27]: 80%; mortality [28]: 100%
2 | COc1ccc(C(=O)O)cc1 [p-ANISIC ACID] | 50 | 10 | 20 | 10 | 10 | 30 | 40 | inactive | inactive | inactive | inactive | inactive | inactive | inactive | inactive | inactive | inactive | inactive | inactive | 20 | mortality [29]: 50%; mortality [30]: 40%; mortality [25]: 40%; mortality [26]: 10%; mortality [27]: 30%; mortality [28]: 50%; mortality [31]: 90%; mortality [32]: 60%; mortality [33]: 80%; mortality [34]: 50%; mortality [35]: 50%; mortality [36]: 80%; mortality [37]: 80%; mortality [38]: 50%; mortality [39]: 40%; mortality [40]: 50%
3 | CCCCCCCCCCCCCC(=O)O [MYRISTIC ACID] | 50 | 20 | 20 | 20 | 20 | 30 | 40 | inactive | inactive | inactive | inactive | inactive | inactive | inactive | inactive | inactive | inactive | inactive | inactive | 20 | mortality [29]: 50%; mortality [30]: 30%; mortality [25]: 30%; mortality [26]: 20%; mortality [27]: 30%; mortality [28]: 50%; mortality [31]: 90%; mortality [32]: 60%; mortality [33]: 80%; mortality [34]: 50%; mortality [35]: 50%; mortality [36]: 80%; mortality [37]: 80%; mortality [38]: 50%; mortality [39]: 40%; mortality [40]: 50%
4 | O=C(O)c1ccccc1 [BENZOIC ACID] | 0 | 0 | 0 | 0 | 0 | 0 | 0 | inactive | inactive | inactive | inactive | inactive | inactive | inactive | inactive | inactive | inactive | inactive | inactive | 0 | mortality [29]: 40%; mortality [30]: 10%; mortality [25]: 10%; mortality [26]: 0%; mortality [27]: 0%; mortality [28]: 0%; mortality [31]: 80%; mortality [32]: 70%; mortality [33]: 70%; mortality [34]: 50%; mortality [35]: 0%; mortality [36]: 50%; mortality [37]: 80%; mortality [38]: 50%; mortality [39]: 0%; mortality [40]: 0%
